Assay [1] is described as follows: Antiinflammatory activity in human neutrophils assessed as inhibition of fMLP/cytochalasin B-induced superoxide radical anion generation. It counts as functional, cell-based. The conditions noted are these: Neutrophil. The method in brief:
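Neutrophils from healthy adult donors were isolated by dextran sedimentation, Ficoll Hypaque centrifugation and hypotonic RBC lysis, then kept in Ca2+-free HBSS pH 7.4 at 4 °C. Cells with 0.5 mg/mL ferricytochrome c and 1 mM Ca2+ were equilibrated 2 min at 37 °C and given compound for 5 min. CB 1 µg/mL was added 3 min before 100 nM fMLP (10 min). SOD-inhibitable A550 was read continuously.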

Assay [2] in a line: Antiinflammatory activity in human neutrophils assessed as inhibition of fMLP/Cytochalasin B-induced elastase release. The assay is classed as functional, cell-based. The following applies: Neutrophil. The method in brief: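 Elastase release (azurophilic degranulation) was measured in donor neutrophils (6 × 10^5/mL) with MeO-Suc-Ala-Ala-Pro-Val-p-nitroanilide substrate at 100 µM. Cells were equilibrated 2 min at 37 °C, then pretreated with compound for 5 min. Stimulation was with fMLP 100 nM plus cytochalasin B 0.5 µg/mL, and A405 was monitored continuously. IC50 came from concentration-dependent inhibition.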

Data on 11 compounds can be found in ChEMBL document CHEMBL1140168, “Phthalides from Pittosporum illicioides var. illicioides with inhibitory activity on superoxide generation and elastase release by neutrophils” (J Nat Prod, 2008).

What is called IC50 is the concentration at which inhibition is half-maximal.

As for `COc1cc([C@@H]2OC[C@@H]3[C@H]2CO[C@H]3c2cc(OC)c(O)c(OC)c2)cc(OC)c1O`, the IC50 in assay [1] was 40.2 µM; in assay [2], greater than 50 µM.

Take `CC[C@@H]1OC(=O)c2c1cc(OC)c(OC)c2O`: the IC50 in assay [1] was 13.7 µM; in assay [2], greater than 50 µM.

`CC[C@@H]1OC(=O)c2c1cc(OC)c(OC)c2OC`: the IC50 in assay [1] was 17.6 µM; in assay [2] it was greater than 50 µM.

On to `C/C=C1\OC(=O)c2c1ccc(OC)c2O`, for which the half-inhibitory concentration (IC50) in assay [1] was found to be 45.3 µM; in assay [2], 38.6 µM.

Turning to `CC[C@H]1OC(=O)c2c1ccc(OC)c2O`, the results for the IC50 in assay [1] and in assay [2] were 21.2 µM and greater than 50 µM, respectively.

For the compound `CC[C@@H]1OC(=O)c2c1ccc(OC)c2O`, the results for the IC50 in assay [1] and in assay [2] were 29.8 µM and greater than 50 µM, respectively.

Regarding `C/C=C1\OC(=O)c2c1ccc(OC)c2OC`, the IC50 in assay [1] is greater than 50 µM; in assay [2] it was 33.9 µM.

Regarding `c1ccc2c(c1)[I+]c1ccccc1-2` [DIPHENYLENEIODONIUM], the IC50 in assay [1] was found to be 1.7 µM.

For the compound `COc1cc2ccc(=O)oc2c(OC)c1OC` [FRAXIDIN METHYL ETHER], the IC50 is 48.6 µM in assay [1] and greater than 50 µM in assay [2].

As for `O=S(=O)(F)Cc1ccccc1` [PHENYLMETHYLSULFONYLFLUORIDE], the IC50 in assay [2] is 202 µM.

With `COc1cc2ccc(=O)oc2cc1OC` [SCOPARONE], the IC50 was 41.4 µM in assay [1] and greater than 50 µM in assay [2].
